The values that follow come from ChEMBL document CHEMBL5230177, “Inactivation of myostatin by photooxygenation using functionalized d-peptides” (RSC Med Chem, 2023).

The pIC50 is the negative decadic logarithm of the IC50, by convention in mol/L. One may read the amount remaining as what is left of the initial amount, in per cent.

Series [1] has as its target Growth/differentiation factor 8 (Homo sapiens) (UniProt O14793). The series can be described thus: Photo-oxygenation of human recombinant Myostatin expressed in Escherichia coli cells assessed as oxygen adduct formation in myostatin peak fragment 79-90 at 3 uM measured after photoirradiation for 30 mins using LED by MALDI-TOF-MS analysis. An outline of the steps: (§1)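 Myostatin stock (8 μM in 1 mM HCl) diluted to 1 μM in 10 mM phosphate, pH 7.4. Functionalized peptide (final 3 μM) or methylene blue (final 1 μM) added. Irradiated 30 min with 730 nm LED (14 mW) at room temperature. Then 50 mM DTT reduction (37 °C, 0.5 h), Lys-C digestion (1/20 w/w, 37 °C, 2.5 h), ZipTip desalting, MALDI-TOF MS of fragments.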

The target is the same in series [2]. As to the kind of experiment: Photo-oxygenation of human recombinant Myostatin expressed in Escherichia coli cells assessed as oxygen adduct formation in myostatin peak fragment 55-78 at 3 uM measured after photoirradiation for 30 mins using LED by MALDI-TOF-MS analysis. An outline of the steps: as §1
For series [3] the target is unchanged. The series can be described thus: Photo-oxygenation of human recombinant Myostatin expressed in Escherichia coli cells assessed as oxygen adduct formation in myostatin peak fragment 40-54 at 3 uM measured after photoirradiation for 30 mins using LED by MALDI-TOF-MS analysis. An outline of the steps: as §1
Series [4] deals with Amyloid-beta precursor protein (Homo sapiens) (UniProt P05067). As to the kind of experiment: Photo-oxygenation of human Amyloid beta (1 to 42) assessed as oxygen adduct formation at 3 uM measured after photoirradiation for 30 mins using LED by MALDI-TOF-MS analysis. An outline of the steps: (§2)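 Aβ1-42 formed in situ from isopeptide stock (250 μM in 0.1% TFA, ultracentrifuged), diluted to 20 μM in 10 mM phosphate, pH 7.4. Functionalized peptide (final 3 μM) or methylene blue (final 1 μM) added. Irradiated with 730 nm LED (14 mW, 3–5 cm) at room temperature. Reduced with 50 mM DTT (37 °C, 0.5 h), Lys-C digested (1/20 w/w, 37 °C, 2.5 h), desalted, analysed by MALDI-TOF MS.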
Chain of Amyloid-beta precursor protein (Homo sapiens) (P05067 whole entry): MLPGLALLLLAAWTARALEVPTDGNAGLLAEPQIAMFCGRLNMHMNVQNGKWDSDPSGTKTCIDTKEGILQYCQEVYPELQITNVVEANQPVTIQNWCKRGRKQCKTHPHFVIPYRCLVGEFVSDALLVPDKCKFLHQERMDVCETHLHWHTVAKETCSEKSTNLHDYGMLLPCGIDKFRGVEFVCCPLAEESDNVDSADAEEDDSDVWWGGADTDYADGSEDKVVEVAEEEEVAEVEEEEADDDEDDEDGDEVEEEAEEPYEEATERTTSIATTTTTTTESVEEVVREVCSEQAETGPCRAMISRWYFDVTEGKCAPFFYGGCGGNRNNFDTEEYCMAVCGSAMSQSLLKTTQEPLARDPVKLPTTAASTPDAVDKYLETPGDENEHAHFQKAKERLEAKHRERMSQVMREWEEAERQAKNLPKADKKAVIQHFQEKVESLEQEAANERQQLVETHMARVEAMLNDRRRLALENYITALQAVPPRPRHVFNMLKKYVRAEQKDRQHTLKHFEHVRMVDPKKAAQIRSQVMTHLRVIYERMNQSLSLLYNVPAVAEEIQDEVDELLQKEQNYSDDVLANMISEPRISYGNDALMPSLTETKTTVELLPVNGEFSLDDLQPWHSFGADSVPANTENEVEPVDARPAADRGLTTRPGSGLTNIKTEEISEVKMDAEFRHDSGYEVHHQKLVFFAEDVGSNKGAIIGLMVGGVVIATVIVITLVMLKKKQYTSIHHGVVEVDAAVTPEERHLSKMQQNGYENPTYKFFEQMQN

The subject of series [5] is HEK293. The series can be described thus: Phototoxicity against human HEK293 cells assessed as reduction in cell viability at 3 uM photoirradiated for 30 mins using LED followed by incubation with compound for 24 hrs by WST-1 assay. It is filed as toxicity, cell-based. As to conditions: hek293, 24.5 h, time 1470 min. An outline of the steps: (§3)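 HEK293 cells grown in DMEM with 10% FBS and non-essential amino acids at 37 °C, 5% CO2, seeded 2.0×10^4 cells/well. After 48 h, medium switched to serum- and phenol red-free DMEM containing 3 μM peptide or methylene blue. Cells irradiated with LED (λmax 730 nm, 30 min), then incubated 24 h. Viability read by WST-1; Student's t-test.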
For orientation: Tetrazolium dyes change colour on reduction, which living cells bring about.

For series [6], the system named is HEK293. The series can be described thus: Cytotoxicity against human HEK293 cells assessed as reduction in cell viability at 3 uM incubated for 24 hrs by WST-1 assay. It counts as toxicity, cell-based. As to conditions: hek293, 24 h.
In series [7] the target is T1, Growth/differentiation factor 8 (Homo sapiens, UniProt O14793).
T1 sequence (O14793 whole entry): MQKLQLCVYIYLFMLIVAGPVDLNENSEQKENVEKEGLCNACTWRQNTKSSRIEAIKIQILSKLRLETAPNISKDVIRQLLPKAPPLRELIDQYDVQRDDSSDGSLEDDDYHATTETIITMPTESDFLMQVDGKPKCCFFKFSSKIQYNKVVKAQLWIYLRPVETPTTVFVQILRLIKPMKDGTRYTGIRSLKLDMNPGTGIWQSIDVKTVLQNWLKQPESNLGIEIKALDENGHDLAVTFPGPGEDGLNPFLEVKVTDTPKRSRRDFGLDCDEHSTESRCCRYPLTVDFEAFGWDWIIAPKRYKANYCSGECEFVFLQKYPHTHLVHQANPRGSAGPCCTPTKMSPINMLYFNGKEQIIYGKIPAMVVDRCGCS
As to the kind of experiment: Photo-oxygenation mediated inactivation of human recombinant Myostatin expressed in Escherichia coli cells photoirradiated for 30 mins using LED followed by incubation with luciferase reporter transfected HEK293 cells for 4 hrs by luciferase reporter gene assay. The method in brief:
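Myostatin (1 μM in 10 mM phosphate, pH 7.4, with or without peptide) diluted in serum-free DMEM to 0.6 nM, irradiated at 730 nm for 30 min, then added to HEK293 cells. Cells were transfected 24 h with SBE-luc2P reporter plus TK-Renilla control, then held 8 h in serum/phenol red-free DMEM. Exposure 4 h, PBS wash, dual-luciferase read-out. Triplicate, mean ± s.d. (n = 3), Tukey's test.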
(Reporter assays use an easily measured gene product as a stand-in for the process of interest.)

Another series concerns trypsin (Sus scrofa). The series can be described thus: Stability of the compound assessed as trypsin (porcine pancreas)-mediated drug degradation at 100 uM measured after 3 hrs by MALDI-TOF-MS analysis.
The subject of series [8] is chymotrypsin (Bos taurus). The series can be described thus: Stability of the compound assessed as chymotrypsin (bovine pancreas)-mediated drug degradation by measuring residual ratio at 100 uM measured after 1 hr by HPLC analysis.
Series [9] has as its system chymotrypsin (Bos taurus). As to the kind of experiment: Stability of the compound assessed as chymotrypsin (bovine pancreas)-mediated drug degradation by measuring cleavage at Tyr7-Ser8 residue at 100 uM measured for 3 hrs by MALDI-TOF-MS analysis.
Series [10] has as its system chymotrypsin (Bos taurus). As to the kind of experiment: Stability of the compound assessed as chymotrypsin (bovine pancreas)-mediated drug degradation by measuring cleavage at Leu21-Arg22 residue at 100 uM measured for 3 hrs by MALDI-TOF-MS analysis.
The target in series [11] is Growth/differentiation factor 8 (Homo sapiens) (UniProt O14793). The series can be described thus: Inactivation of human recombinant Myostatin expressed in Escherichia coli cells at 300 nM incubated with luciferase reporter transfected HEK293 cells for 4 hrs by luciferase reporter gene assay.
Series [12] shares this target. The series can be described thus: Photo-oxygenation of human recombinant Myostatin expressed in Escherichia coli cells assessed as oxygen adduct formation at 1 uM measured after photoirradiation for 30 mins using LED by MALDI-TOF-MS analysis. The method in brief:
as §1

The target of series [13] is Amyloid-beta precursor protein (Homo sapiens) (UniProt P05067). As to the kind of experiment: Photo-oxygenation of human Amyloid beta (1 to 42) assessed as oxygen adduct formation at 1 uM measured after photoirradiation for 30 mins using LED by MALDI-TOF-MS analysis. The method in brief: as §2
Series [14] in a line: Phototoxicity against human HEK293 cells assessed as cell viability at 3 uM photoirradiated for 30 mins using LED followed by incubation with compound for 24 hrs by WST-1 assay. As to conditions: time 1470 min, read-out: Activity. It is filed as toxicity, cell-based. An outline of the steps: as §3

pIC50: −log10 of the molar value. The source made the active and inactive calls. No cut-off for these calls is given here.

On to `CC[C@@H](C)[C@@H](NC(=O)[C@@H](CCCNC(=N)N)NC(=O)[C@@H](CCc1ccccc1)NC(=O)[C@H](NC(=O)[C@@H](CCCCN)NC(=O)[C@H](NC(=O)[C@@H](Cc1cn(CCN2CCCc3cc(/C=C/C4=C(Br)C(/C=C/c5cc6c7c(c5)CCCN7CCC6)=[O+][B-](F)(C(F)(F)F)O4)ccc32)nn1)NC(=O)[C@H](NC(=O)[C@@H](Cc1ccc2ccccc2c1)NC(=O)[C@@H](CCCNC(=N)N)NC(=O)[C@@H](CCCCN)NC(=O)[C@H](NC(=O)[C@@H](CCCNC(=N)N)NC(=O)[C@H](N)CC(C)C)C1CCCCC1)[C@H](C)CC)C1CCCCC1)[C@H](C)CC)C(=O)N[C@H](Cc1ccc(O)cc1)C(=O)N[C@H](CCc1ccccc1)C(N)=O` (stereo not given in full), for which the result in [1] and in series [2] was Active. Also, the outcome in series [3] and in [4] was inactive. In addition, the Activity entry in the series with HEK293 [5] is reported as “Non-Toxic”.
On to `CN(C)c1ccc2nc3ccc(N(C)C)cc3[s+]c2c1.[Cl-]` [METHYLENE BLUE ANHYDROUS], for which the Activity result in the series with HEK293 [6] is recorded as “Non-Toxic”.
Consider `CC[C@@H](C)[C@@H](NC(=O)[C@@H](Cc1cn(CCN2CCCc3cc(/C=C/C4=C(Br)C(/C=C/c5cc6c7c(c5)CCCN7CCC6)=[O+][B-](F)(C(F)(F)F)O4)ccc32)nn1)NC(=O)[C@@H](CCc1ccccc1)NC(=O)[C@H](NC(=O)[C@@H](CCCCN)NC(=O)[C@H](NC(=O)[C@@H](CCCNC(=N)N)NC(=O)[C@H](NC(=O)[C@@H](Cc1ccc2ccccc2c1)NC(=O)[C@@H](CCCNC(=N)N)NC(=O)[C@@H](CCCCN)NC(=O)[C@H](NC(=O)[C@@H](CCCNC(=N)N)NC(=O)[C@H](N)CC(C)C)C1CCCCC1)[C@H](C)CC)C1CCCCC1)[C@H](C)CC)C(=O)N[C@H](Cc1ccc(O)cc1)C(=O)N[C@H](CCc1ccccc1)C(N)=O` (stereo not given in full), for which the result in series [1] and in series [2] was Active. In addition, the outcome in series [3] and in [4] was inactive. In addition, the Activity entry in the series on HEK293 [5] was “Non-Toxic”.
For `CC[C@H](C)[C@H](NC(=O)[C@H](C)NC(=O)[C@H](CCC(=O)O)NC(=O)[C@@H](NC(=O)[C@H](CCCNC(=N)N)NC(=O)[C@H](CO)NC(=O)[C@H](Cc1ccc(O)cc1)NC(=O)[C@H](CCCNC(=N)N)NC(=O)[C@@H](NC(=O)[C@H](CC(N)=O)NC(=O)[C@H](CCC(N)=O)NC(=O)[C@H](CCCNC(=N)N)NC(=O)CC(c1ccccc1)c1ccccc1)[C@@H](C)O)[C@@H](C)CC)C(=O)N[C@@H](CCCCN)C(=O)N[C@H](C(=O)N[C@@H](Cc1cn(CCN2CCCc3cc(/C=C/C4=C(Br)C(/C=C/c5cc6c7c(c5)CCCN7CCC6)=[O+][B-](F)(C(F)(F)F)O4)ccc32)nn1)C(=O)N[C@H](C(=O)N[C@@H](CC(C)C)C(=O)N[C@@H](CO)C(=O)N[C@@H](CCCCN)C(=O)N[C@@H](CC(C)C)C(=O)N[C@@H](CCCNC(=N)N)C(=O)N[C@@H](CC(C)C)C(=O)O)[C@@H](C)CC)[C@@H](C)CC` (stereo not given in full), the pIC50 in series [7] was 8.68. Moreover, the Stability result (in the series with trypsin (Sus scrofa); in series [9]; in series [10]) was “Unstable” throughout. Also, in series [8], the share remaining at 1 h, 100 µM is 13%.
Regarding `CC[C@@H](C)[C@@H](NC(=O)[C@@H](CCCNC(=N)N)NC(=O)[C@@H](CCc1ccccc1)NC(=O)[C@H](NC(=O)[C@@H](CCCCN)NC(=O)[C@H](NC(=O)[C@@H](CCCNC(=N)N)NC(=O)[C@H](NC(=O)[C@@H](Cc1ccc2ccccc2c1)NC(=O)[C@@H](CCCNC(=N)N)NC(=O)[C@@H](CCCCN)NC(=O)[C@H](NC(=O)[C@@H](CCCNC(=N)N)NC(=O)[C@H](N)CC(C)C)C1CCCCC1)[C@H](C)CC)C1CCCCC1)[C@H](C)CC)C(=O)N[C@H](Cc1ccc(O)cc1)C(=O)N[C@H](CCc1ccccc1)C(N)=O`, the inhibition entry in series [11] was “Active”.
As for `CN(C)c1ccc2nc3ccc(=[N+](C)C)cc-3sc2c1` [METHYLENE BLUE ANHYDROUS], the outcome in series [12] and in series [13] was Active. Moreover, the viability at 24.5 h, 3 µM in series [14] is 21%.
In the case of `CC[C@@H](C)[C@@H](NC(=O)[C@@H](CCCNC(=N)N)NC(=O)[C@@H](CCc1ccccc1)NC(=O)[C@H](NC(=O)[C@@H](CCCCN)NC(=O)[C@H](NC(=O)[C@@H](CCCNC(=N)N)NC(=O)[C@H](NC(=O)[C@@H](Cc1ccc2ccccc2c1)NC(=O)[C@@H](CCCNC(=N)N)NC(=O)[C@@H](CCCCN)NC(=O)[C@H](NC(=O)[C@@H](CCCNC(=N)N)NC(=O)[C@H](N)CC(C)C)C1CCCCC1)[C@H](C)CC)C1CCCCC1)[C@H](C)CC)C(=O)N[C@H](Cc1ccc(O)cc1)C(=O)N[C@H](Cc1cn(CCN2CCCc3cc(/C=C/C4=C(Br)C(/C=C/c5cc6c7c(c5)CCCN7CCC6)=[O+][B-](F)(C(F)(F)F)O4)ccc32)nn1)C(N)=O` (stereo not given in full), the outcome in series [1] and in [2] was Active. Moreover, the outcome in series [3] and in series [4] was inactive. Moreover, the Activity result in the series with HEK293 [5] was “Non-Toxic”.
As to `CC[C@@H](C)[C@@H](NC(=O)[C@@H](CCCNC(=N)N)NC(=O)[C@@H](CCc1ccccc1)NC(=O)[C@H](NC(=O)[C@@H](CCCCN)NC(=O)[C@H](NC(=O)[C@@H](CCCNC(=N)N)NC(=O)[C@H](NC(=O)[C@@H](Cc1ccc2ccccc2c1)NC(=O)[C@@H](CCCNC(=N)N)NC(=O)[C@@H](Cc1cn(CCN2CCCc3cc(/C=C/C4=C(Br)C(/C=C/c5cc6c7c(c5)CCCN7CCC6)=[O+][B-](F)(C(F)(F)F)O4)ccc32)nn1)NC(=O)[C@H](NC(=O)[C@@H](CCCNC(=N)N)NC(=O)[C@H](N)CC(C)C)C1CCCCC1)[C@H](C)CC)C1CCCCC1)[C@H](C)CC)C(=O)N[C@H](Cc1ccc(O)cc1)C(=O)N[C@H](CCc1ccccc1)C(N)=O` (stereo not given in full), the result in [1] and in series [2] was Active. For the same molecule, the result in [3] and in series [4] was inactive. For the same molecule, in the series on HEK293 [5], the Activity result is on record as “Non-Toxic”.
